Source: PubChem BioAssay AID623971 (Broad Institute, 2012)
Values joined by “and” are separate entries in the source; they are usually repeats but may differ in a detail not shown here. Identical values can stand only once. Active and inactive are the calls of the source.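 The calls were made as follows: active = compounds lowering yeast growth whose fitted half-maximal concentration is at most twice the top tested dose; inconclusive = flat curve with moderate growth inhibition, or a poor curve fit; inactive = the rest.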

test system: not listed separately; assay: S. cerevisiae growth inhibition in glucose medium, dose response, OD600, powder samples, set 3 (AID 623971); details: S. cerevisiae growth in glucose, OD600, 48 h; at 3 µM (top of the series)
Summary of the method: (§1)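 Assay system: Saccharomyces cerevisiae yeast cells, whole-organism growth assay / Buffer or medium: CSM-glucose medium / Dosing: test compounds transferred into wells by pin tool / Schedule: 48 h at 30 °C without shaking / Signal: optical density at 600 nm (absorbance) / Evaluation: yeast growth inhibition, seen as decrease in OD600 signal / Controls: amphotericin B 10 µM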

Row | Structure (SMILES) | activity change, negative = growth inhibition
1 | CCOC(=O)N1C(=O)C2(CCCCC2)N(c2ccccc2)C1=S | -11.6% (inactive)
2 | C/C=C/[C@@H]1[C@H]2C[C@@H](C)CC[C@@H]2C(C)=C[C@H]1C(=O)c1c(O)c(-c2ccc(O)cc2)c[nH]c1=O | -5.04% (inactive)
3 | CCOC(=O)N1C(=O)C2(CCCCC2)N(c2ccc(Cl)cc2)C1=S | -15.5% (inactive)
4 | CCOC(=O)N1C(=O)C2(CCCCC2)N(c2cccc(C)c2)C1=S | -4.85% (inactive)
5 | CCOC(=O)N1C(=O)C2(CCCCC2)N(c2ccc(F)cc2)C1=S | -4.53% (inactive)
6 | CCOC(=O)N1C(=O)C2(CCCCC2)N(c2ccc(C)cc2)C1=S | -5.09% (inactive) and -19.8% (inactive)
7 | CCOC(=O)N1C(=O)C2(CCCCC2)N(c2ccc(C#N)cc2)C1=S | -21.5% (inactive)

test system: S. cerevisiae growth in glucose, OD600, 48 h; assay: as above; details: not given
Summary of the method: as §1

Row | Structure (SMILES) | AC50 [nM]
8 | CC1/C=C/C=C\C=C\C=C\C=C\C=C\C=C\C(O[C@H]2OC(C)C(O)C(N)C2O)CC2OC(O)(CC(O)CC(O)C(O)CCC(O)CC(O)CC(=O)OC(C)C(C)C1O)CC(O)C2C(=O)O (stereo partly drawn) | 384
